This is an account of results in ChEMBL document CHEMBL1138022, “Structurally simplified macrolactone analogues of halichondrin B” (Bioorg Med Chem Lett, 2004).

One test has as its system DLD-1. In words: In vitro inhibitory concentration required to inhibit the growth of DLD-1 cells under continuous exposure conditions for 3-4 days. Format: functional, cell-based. To be noted: Homo sapiens. Put shortly:
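Human colon cancer DLD-1 cells were exposed to compound continuously for 3–4 days and growth inhibition was measured. IC50 is given ± SEM, with n the number of experiments.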

The next test relates to U-937. In words: In vitro inhibitory concentration required to inhibit the growth of U937 cells was determined by mitotic block reversibility assay. Format: functional. To be noted: Homo sapiens. Summed up: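 Reversibility assay in human histiocytic lymphoma U937 cells. After drug washout, flow cytometry scored whether a complete mitotic block was still maintained 10 h later.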

A further test relates to P388. In words: Fold resistance calculated as the inhibition concentration ratio between retrovirally transformed P388/VMDRC.04 and parental P388 cells. Format: functional. Put shortly: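 P-glycoprotein-mediated efflux assessed in murine P388/VMDRC.04, a retrovirally transformed multidrug-resistant subline of P388/S leukemia cells, alongside parental P388 cells. Growth inhibition IC50 was measured in each line. Fold resistance is the IC50 ratio of P388/VMDRC.04 to parental P388.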

`C=C1C[C@@H]2CC[C@@]34C[C@@H]5O[C@@H]6C(O[C@H]7CC[C@H](CC(=O)O[C@@H]8[C@@H](OC)[C@H](C[C@@H](O)CO)O[C@H]8C[C@H]8O[C@@H](CC[C@@H]1O2)C[C@@H](C)C8=C)O[C@@H]7[C@@H]6O3)[C@H]5O4` returned an IC50 with DLD-1 of 1.4 nM. Further, the IC99 in the test on U-937 came to 0.03 µM. Besides, the FR in the test on P388 is listed as 8.8.
Taken in the same sequence, the figures for `C=C1C[C@@H]2CC[C@@]34C[C@@H]5O[C@@H]6C(O[C@H]7CC[C@H](CC(=O)O[C@@H]8[C@@H](OC)[C@@H](O)[C@H](CC(O)CO)O[C@H]8C[C@H]8O[C@@H](CC[C@@H]1O2)C[C@@H](C)C8=C)O[C@@H]7[C@@H]6O3)[C@H]5O4` (stereo partly drawn) were 19 nM, 0.053 µM and 23.
Regarding `C=C1C[C@@H]2CC[C@@]34C[C@@H]5O[C@@H]6C(O[C@H]7CC[C@H](CC(=O)O[C@H]8[C@@H](OC)[C@H](CC(O)CO)O[C@H]8C[C@H]8O[C@@H](CC[C@@H]1O2)C[C@@H](C)C8=C)O[C@@H]7[C@@H]6O3)[C@H]5O4` (stereo partly drawn), in the test on DLD-1, the IC50 was > 1000 nM.
The compound `C=C1C[C@@H]2CC[C@@]34C[C@@H]5O[C@@H]6C(O[C@H]7CC[C@H](CC(=O)O[C@@H]8[C@@H](C)[C@@H]9O[C@H](CO)[C@@H](O)C[C@@H]9O[C@H]8C[C@H]8O[C@@H](CC[C@@H]1O2)C[C@@H](C)C8=C)O[C@@H]7[C@@H]6O3)[C@H]5O4` returned an IC50 with DLD-1 of 3.4 nM. The IC99 in the test with U-937 is 0.22 µM. For the same compound, in the test with P388, the FR is reported as 12.
In the case of `C=C1C[C@@H]2CC[C@@]34C[C@@H]5O[C@@H]6C(O[C@H]7CC[C@H](CC(=O)O[C@@H]8[C@@H](OC)[C@@H]9OC(C)(C)OC[C@@H]9O[C@H]8C[C@H]8O[C@@H](CC[C@@H]1O2)C[C@@H](C)C8=C)O[C@@H]7[C@@H]6O3)[C@H]5O4`, 11 nM corresponded to half-maximal inhibition in the test with DLD-1 (IC50). The IC99 in the test on U-937 is > 1 µM. Further, in the test on P388, the FR was 1.7.
For `C=C1C[C@@H]2CC[C@@]34C[C@@H]5O[C@@H]6C(O[C@H]7CC[C@H](CC(=O)O[C@@H]8[C@@H](OC)[C@H](O)[C@H](CO)O[C@H]8C[C@H]8O[C@@H](CC[C@@H]1O2)C[C@@H](C)C8=C)O[C@@H]7[C@@H]6O3)[C@H]5O4`, in that order: 2.6 nM, 0.3 µM and 8.5.
For `C=C1C2C[C@@H]3O[C@@H](C[C@H](O)CO)[C@H](OC)[C@H]3OC(=O)C[C@H]3CC[C@@H]4OC5[C@H]6O[C@H]7C[C@](CC[C@H]8CC(=C)[C@H](CC[C@@H](C[C@H]1C)O2)O8)(OC6[C@H]4O3)O[C@H]57`, in that order: 6.4 nM, 0.1 µM and 8.2.
Taken in the same sequence, the figures for `C=C1C[C@@H]2CC[C@@]34C[C@@H]5O[C@@H]6C(O[C@H]7CC[C@H](CC(=O)O[C@@H]8[C@@H](OC)[C@H](O)[C@H](CCOC)O[C@H]8C[C@H]8O[C@@H](CC[C@@H]1O2)C[C@@H](C)C8=C)O[C@@H]7[C@@H]6O3)[C@H]5O4` were 1.8 nM, > 1 µM and 1.6.
Turning to `C=C1C[C@@H]2CC[C@@]34C[C@@H]5O[C@@H]6C(O[C@H]7CC[C@H](CC(=O)O[C@H]8C(CC9OC(CCC1O2)C[C@@H](C)C9=C)O[C@H]1C[C@H]2O[C@@]9(C[C@@H]%10O[C@]%11(C[C@H](C)[C@@H]%12O[C@H]([C@@H](O)C[C@@H](O)CO)C[C@@H]%12O%11)C[C@H](C)[C@@H]%10O9)C[C@H]2O[C@H]1[C@@H]8C)O[C@@H]7[C@@H]6O3)[C@H]5O4` (stereo partly drawn), half-maximal inhibition in the test with DLD-1 (IC50) was put at 0.74 nM. In the test on U-937, this compound came in with an IC99 of 0.025 µM. Also, in the test with P388, the FR is reported as 2.8.
For `C=C1C[C@@H]2CC[C@@]34C[C@@H]5O[C@@H]6C(O[C@H]7CC[C@H](CC(=O)O[C@@H]8[C@@H](OC)[C@@H](O)[C@H](CO)O[C@H]8C[C@H]8O[C@@H](CC[C@@H]1O2)C[C@@H](C)C8=C)O[C@@H]7[C@@H]6O3)[C@H]5O4`, in that order: 2 nM, 0.065 µM and 13.
For `C=C1C[C@@H]2CC[C@@]34C[C@@H]5O[C@@H]6C(O[C@H]7CC[C@H](CC(=O)O[C@@H]8[C@@H](OC)[C@H](CO)O[C@@H]8C[C@H]8O[C@@H](CC[C@@H]1O2)C[C@@H](C)C8=C)O[C@@H]7[C@@H]6O3)[C@H]5O4`, the IC50 in the test on DLD-1 is > 1000 nM.
`C=C1C[C@@H]2CC[C@@]34C[C@@H]5O[C@@H]6C(O[C@H]7CC[C@H](CC(=O)O[C@@H]8[C@@H](OC)[C@@H](O)[C@H](CCO)O[C@H]8C[C@H]8O[C@@H](CC[C@@H]1O2)C[C@@H](C)C8=C)O[C@@H]7[C@@H]6O3)[C@H]5O4` displayed an IC50 with DLD-1 of 1.8 nM. Besides, in the test on U-937, the IC99 stood at 0.1 µM. Further, the FR with P388 is given as 12.
For `C=C1C[C@@H]2CC[C@@]34C[C@@H]5O[C@@H]6C(O[C@H]7CC[C@H](CC(=O)O[C@@H]8[C@@H](OC)[C@H](O)[C@H](CCO)O[C@H]8C[C@H]8O[C@@H](CC[C@@H]1O2)C[C@@H](C)C8=C)O[C@@H]7[C@@H]6O3)[C@H]5O4`, the IC50 in the test on DLD-1 amounted to 1.8 nM. The compound also returned an IC99 in the test on U-937 of 0.3 µM. Moreover, the FR with P388 is listed as 10.
Take `C=C1C[C@@H]2CC[C@@]34C[C@@H]5O[C@@H]6C(O[C@H]7CC[C@H](CC(=O)O[C@@H]8[C@@H](OCC)[C@@H](O)[C@H](CC(O)CO)O[C@H]8C[C@H]8O[C@@H](CC[C@@H]1O2)C[C@@H](C)C8=C)O[C@@H]7[C@@H]6O3)[C@H]5O4` (stereo partly drawn): half-maximal inhibition with DLD-1 (IC50) required 490 nM.
`C=C1C[C@@H]2CC[C@@]34C[C@@H]5O[C@@H]6C(O[C@H]7CC[C@H](CC(=O)O[C@@H]8[C@@H](C)[C@H](O)[C@H](CCO)O[C@H]8C[C@H]8O[C@@H](CC[C@@H]1O2)C[C@@H](C)C8=C)O[C@@H]7[C@@H]6O3)[C@H]5O4` had an IC50 in the test with DLD-1 of 2.5 nM. In the test on U-937, this compound yielded an IC99 of 0.17 µM. In addition, in the test with P388, the FR is 5.6.
As to `C=C1C[C@@H]2CC[C@@]34C[C@@H]5O[C@@H]6C(O[C@H]7CC[C@H](CC(=O)O[C@@H]8[C@H](OC)[C@H](CC(O)CO)O[C@H]8C[C@H]8O[C@@H](CC[C@@H]1O2)C[C@@H](C)C8=C)O[C@@H]7[C@@H]6O3)[C@H]5O4` (stereo partly drawn), the IC50 with DLD-1 is 220 nM.
In the case of `C=C1C[C@@H]2CC[C@@]34C[C@@H]5O[C@@H]6C(O[C@H]7CC[C@H](CC(=O)O[C@@H]8[C@@H](OC)[C@H](CCO)O[C@H]8C[C@H]8O[C@@H](CC[C@@H]1O2)C[C@@H](C)C8=C)O[C@@H]7[C@@H]6O3)[C@H]5O4`, the IC50 with DLD-1 was 0.97 nM. For the same compound, the IC99 with U-937 was determined as 0.1 µM. Moreover, the FR with P388 is given as 2.8.
Consider `C=C1C[C@@H]2CC[C@@]34C[C@@H]5O[C@@H]6C(O[C@H]7CC[C@H](CC(=O)O[C@@H]8[C@@H](OC)[C@@H](O)CO[C@H]8C[C@H]8O[C@@H](CC[C@@H]1O2)C[C@@H](C)C8=C)O[C@@H]7[C@@H]6O3)[C@H]5O4`, for which, in the test on DLD-1, the IC50 is > 1000 nM.
Compound `C=C1C[C@@H]2CC[C@@]34C[C@@H]5O[C@@H]6C(O[C@H]7CC[C@H](CC(=O)O[C@@H]8[C@@H](OC)[C@@H](O)[C@@H](CC(O)CO)O[C@H]8C[C@H]8O[C@@H](CC[C@@H]1O2)C[C@@H](C)C8=C)O[C@@H]7[C@@H]6O3)[C@H]5O4` (stereo partly drawn) displayed an IC50 in the test with DLD-1 of 12 nM. The IC99 with U-937 stood at 0.065 µM. Besides, the FR in the test with P388 is 20.
For the compound `C=C1C[C@@H]2CC[C@@]34C[C@@H]5O[C@@H]6C(O[C@H]7CC[C@H](CC(=O)O[C@@H]8[C@@H](OC)[C@H](CO)O[C@H]8C[C@H]8O[C@@H](CC[C@@H]1O2)C[C@@H](C)C8=C)O[C@@H]7[C@@H]6O3)[C@H]5O4`, the midpoint of inhibition with DLD-1, the IC50, lay at 1 nM. In the test with U-937, this compound displayed an IC99 of 0.1 µM. Further, in the test on P388, the FR is 2.8.
For `C=C1C[C@@H]2CC[C@@]34C[C@@H]5O[C@@H]6C(O[C@H]7CC[C@H](CC(=O)O[C@@H]8[C@@H](OC)[C@H](OC)[C@H](CCO)O[C@H]8C[C@H]8O[C@@H](CC[C@@H]1O2)C[C@@H](C)C8=C)O[C@@H]7[C@@H]6O3)[C@H]5O4`, in that order: 2.1 nM, > 1 µM and 2.6.
